Measured values reported in ChEMBL document CHEMBL5154645, “Potent Anti-SARS-CoV-2 Activity by the Natural Product Gallinamide A and Analogues via Inhibition of Cathepsin L” (J Med Chem, 2022).
pEC50, pIC50, pKi: −log10 of the molar value. Calls of active or inactive are those of the source. The calls are words filed in the database; no cut-off is given here.

Experiments:
[1] = molecular target: T1, Cathepsin B (Homo sapiens, UniProt P07858); assay: Inhibition of human recombinant Cathepsin B assessed as ratio of Kinact/Kiapp using Z-FR-AMC as substrate inubated for 30 mins by fluorometric assay
Method in brief: (§1)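 Human CatL, human CatB or mouse CatL at 1 nM, at 25 °C in pH 5.5 Na acetate/DTT/EDTA/NaCl buffer. Reactions held 40 μM Z-FR-AMC and 555.56 to 0.01 nM compound, in quadruplicate. Product formation was measured at 6 min intervals for 1 h and normalized to DMSO wells. kobs came from inactivation curves. kinact and KIapp were obtained by nonlinear regression of kobs = kinact[I]/(KIapp + [I]); their ratio was then calculated.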

[2] = molecular target: T2, Procathepsin L (Mus musculus) (UniProt P06797); assay: Inhibition of mouse Cathepsin L assessed as ratio of Kinact/Kiapp using Z-FR-AMC as substrate inubated for 30 mins by fluorometric assay; method in brief: as §1
T2 sequence (whole entry): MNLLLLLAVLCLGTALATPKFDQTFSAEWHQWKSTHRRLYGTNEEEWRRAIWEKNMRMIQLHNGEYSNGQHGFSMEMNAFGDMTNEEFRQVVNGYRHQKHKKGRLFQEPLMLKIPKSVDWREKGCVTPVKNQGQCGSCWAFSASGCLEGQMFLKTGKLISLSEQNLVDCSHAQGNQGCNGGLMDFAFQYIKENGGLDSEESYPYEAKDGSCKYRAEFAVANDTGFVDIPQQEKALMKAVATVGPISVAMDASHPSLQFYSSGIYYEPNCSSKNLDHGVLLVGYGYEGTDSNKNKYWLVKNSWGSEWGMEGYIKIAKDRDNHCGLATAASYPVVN

[3] = test system: SARS-CoV-2; assay: Antiviral activity against SARS-CoV-2 infected in African green monkey Vero E6 cells assessed as inhibition of viral infection pre incubated for 30 minutes followed by viral infection and measured after 72 hrs by Nucblue dye based fluorometric analysis; format: functional, organism-based; conditions: Severe acute respiratory syndrome coronavirus 2, Vero C1008
[4] = molecular target: T3, Procathepsin L (Homo sapiens, UniProt P07711); assay: Inhibition of human recombinant Cathepsin L assessed as Kinact using Z-FR-AMC as substrate inubated for 30 mins by fluorometric assay; method in brief: as §1
Target sequence in this assay (P07711 114-333 limits assumed): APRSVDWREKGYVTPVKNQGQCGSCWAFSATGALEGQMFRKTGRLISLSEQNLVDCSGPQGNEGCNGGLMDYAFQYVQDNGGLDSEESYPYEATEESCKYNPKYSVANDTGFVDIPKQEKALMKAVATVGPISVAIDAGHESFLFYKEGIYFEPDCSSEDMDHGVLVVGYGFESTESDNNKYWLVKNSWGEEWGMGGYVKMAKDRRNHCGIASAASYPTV

[5] = molecular target: T4, Cathepsin K (Homo sapiens, UniProt P43235); assay: Inhibition of human recombinant Cathepsin K assessed remaining activity using Z-FR-AMC as substrate incubated for 30 mins by fluorometric assay
T4 sequence (P43235 whole entry): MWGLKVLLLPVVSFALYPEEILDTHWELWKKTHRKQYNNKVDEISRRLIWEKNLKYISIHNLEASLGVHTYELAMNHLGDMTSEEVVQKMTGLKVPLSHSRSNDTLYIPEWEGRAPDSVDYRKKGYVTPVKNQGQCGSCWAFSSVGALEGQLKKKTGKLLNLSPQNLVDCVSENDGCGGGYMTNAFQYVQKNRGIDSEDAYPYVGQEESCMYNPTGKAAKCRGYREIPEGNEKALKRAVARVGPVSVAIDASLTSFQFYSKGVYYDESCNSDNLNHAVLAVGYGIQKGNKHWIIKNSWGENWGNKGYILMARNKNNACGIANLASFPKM
Method in brief: (§2)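 Recombinant human cathepsins: L, B, V and K at 1.11 nM, S at 4.44 nM. Each was preincubated 30 min at 25 °C with 3333 to 0.006 nM compound. Z-FR-AMC was added at 40 μM final. AMC release rate over 0–30 min was compared with DMSO (ex/em 360/460). IC50 from four technical replicates.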

[6] = molecular target: T2, Procathepsin L (Mus musculus); assay: Inhibition of mouse Cathepsin L assessed as Kinact using Z-FR-AMC as substrate inubated for 30 mins by fluorometric assay; method in brief: as §1
[7] = test system: SARS-CoV-2; assay: Antiviral activity against SARS-CoV-2 infected in human MRC5 cells expressing ACE2/TMPRSS2 assessed as inhibition of viral entry at 32 uM; format: functional, organism-based; conditions: Severe acute respiratory syndrome coronavirus 2
[8] = molecular target: T5, Cathepsin L2 (Homo sapiens, UniProt O60911); assay: Inhibition of human recombinant Cathepsin V assessed remaining activity using Z-FR-AMC as substrate incubated for 30 mins by fluorometric assay; method in brief: as §2
T5 sequence (O60911 whole entry): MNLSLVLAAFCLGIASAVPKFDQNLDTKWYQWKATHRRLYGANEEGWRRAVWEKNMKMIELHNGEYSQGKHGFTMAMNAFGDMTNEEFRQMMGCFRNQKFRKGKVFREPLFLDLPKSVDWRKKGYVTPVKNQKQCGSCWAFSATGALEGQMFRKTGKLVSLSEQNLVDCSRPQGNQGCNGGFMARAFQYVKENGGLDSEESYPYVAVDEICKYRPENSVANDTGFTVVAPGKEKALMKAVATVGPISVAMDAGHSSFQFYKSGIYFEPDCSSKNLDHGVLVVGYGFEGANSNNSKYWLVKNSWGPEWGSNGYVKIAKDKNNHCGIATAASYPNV

[9] = test system: Vero C1008; assay: Cytotoxicity against cells African green monkey Vero E6 cells incubated for 24 to 72 hrs by alamar blue assay; format: toxicity, cell-based; conditions: chlorocebus sabaeus, time 24-72 hrs
Method in brief: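 VeroE6 cells in DMEM with 10% FCS were seeded at 5 × 10^4 per well. After adherence, cells were given varying compound concentrations for 24 or 72 h at 37 °C, 5% CO2. Alamar Blue HS was added for a further 2–4 h. Viability was read as fluorescence at ex/em 560/590 nm.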

[10] = molecular target: T3, Procathepsin L; assay: Inhibition of human recombinant Cathepsin L assessed as ratio of Kinact/Kiapp using Z-FR-AMC as substrate inubated for 30 mins by fluorometric assay
Target sequence in this assay (P07711 114-333 limits assumed): as the sequence (P07711 114-333 limits assumed) above

[11] = molecular target: Cathepsin S (Homo sapiens, UniProt P25774); assay: Inhibition of human recombinant Cathepsin S assessed remaining activity using Z-FR-AMC as substrate incubated for 30 mins by fluorometric assay; method in brief: as §2
Chain of Cathepsin S (P25774 whole entry): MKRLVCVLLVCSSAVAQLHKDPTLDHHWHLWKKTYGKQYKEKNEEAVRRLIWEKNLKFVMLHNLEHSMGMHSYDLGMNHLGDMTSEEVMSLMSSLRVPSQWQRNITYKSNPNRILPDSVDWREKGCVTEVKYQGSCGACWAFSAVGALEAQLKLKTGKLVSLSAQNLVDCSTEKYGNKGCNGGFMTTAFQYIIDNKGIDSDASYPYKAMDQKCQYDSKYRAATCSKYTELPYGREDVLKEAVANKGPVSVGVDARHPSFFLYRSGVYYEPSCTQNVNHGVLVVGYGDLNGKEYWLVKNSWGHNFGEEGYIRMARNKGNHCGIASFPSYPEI

[12] = molecular target: T1, Cathepsin B; assay: Inhibition of human recombinant Cathepsin B assessed remaining activity using Z-FR-AMC as substrate incubated for 30 mins by fluorometric assay; method in brief: as §2
[13] = molecular target: T6, Procathepsin L (Mus musculus, UniProt P06797); assay: Inhibition of mouse Cathepsin L assessed as Apparent inhibition constant using Z-FR-AMC as substrate inubated for 30 mins by fluorometric assay; conditions: read-out: Ki(app); method in brief: as §1
T6 sequence (P06797 whole entry): T2 sequence (whole entry)

[14] = molecular target: T1, Cathepsin B; assay: Inhibition of human recombinant Cathepsin B assessed as Kinact using Z-FR-AMC as substrate inubated for 30 mins by fluorometric assay
[15] = molecular target: T1, Cathepsin B; assay: Inhibition of human recombinant Cathepsin B assessed as Apparent inhibition constant using Z-FR-AMC as substrate inubated for 30 mins by fluorometric assay; conditions: read-out: Ki(app); method in brief: as §1
[16] = molecular target: T3, Procathepsin L; assay: Inhibition of human recombinant Cathepsin L assessed as Apparent inhibition constant using Z-FR-AMC as substrate […] by fluorometric assay; conditions: read-out: Ki(app)
Target sequence in this assay (P07711 whole entry): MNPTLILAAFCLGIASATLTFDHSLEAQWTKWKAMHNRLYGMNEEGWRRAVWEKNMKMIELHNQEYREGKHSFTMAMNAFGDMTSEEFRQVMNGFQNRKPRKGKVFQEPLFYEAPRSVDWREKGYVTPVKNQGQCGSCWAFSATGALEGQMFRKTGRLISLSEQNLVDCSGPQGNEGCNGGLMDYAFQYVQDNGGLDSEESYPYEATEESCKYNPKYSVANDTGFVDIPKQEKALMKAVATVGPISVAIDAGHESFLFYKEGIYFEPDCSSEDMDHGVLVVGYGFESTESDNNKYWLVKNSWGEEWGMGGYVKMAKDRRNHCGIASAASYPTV

[17] = molecular target: T3, Procathepsin L; assay: Binding affinity to Cathepsin L in African green monkey VeroE6 cell lysates assessed as covalent adducts by quantitative mass spectrometry; format: subcellular; conditions: Vero E6
Method in brief: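 VeroE6 cells at 80–90% confluence were treated with 10 μM compound for 1 h in triplicate, washed with DPBS, and lysed in 4% sodium deoxycholate buffer. Lysates were digested to peptides and analysed by nanoflow LC-MS/MS. Covalent CatL adducts were identified by targeted MS/MS at 1% FDR.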
Target sequence in this assay (P07711 114-333 limits assumed): as the sequence (P07711 114-333 limits assumed) above

[18] = molecular target: T1, Cathepsin B; assay: Inhibition of recombinant human Cathepsin B in African green monkey Vero E6 using Z-Phe-Arg-AMC as substrate for 30 mins by fluorometric assay; format: cell-based
Method in brief: (§3)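 VeroE6 or A549 cells were lysed by sonication in 50 mM MES pH 6.0 with AEBSF, pepstatin A, EDTA and DTT; protein was quantified by BCA. An equal volume of 50 μM Z-Phe-Arg-AMC was then added. Activity was normalized to 0.2% DMSO wells.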

[19] = test system: SARS-CoV-2; assay: Antiviral activity against SARS-CoV-2 infected in Vero E6 cells assessed as inhibition of viral entry at 0.5 uM and measured after 24 hrs post infection by Alexa Fluor 488 and Hoechst dye based fluorescence microscopy; format: functional, organism-based; conditions: Severe acute respiratory syndrome coronavirus 2
[20] = test system: SARS-CoV-2; assay: Antiviral activity against SARS-CoV-2 infected in African green monkey Vero E6 cells assessed as inhibition of viral entry at 0.5 uM pretreated for 30 mins with cells followed by viral infection and measured after 24 hrs post infection by Alexa Fluor 488 and Hoechst dye based fluorescence microscopy; format: functional, organism-based; conditions: Severe acute respiratory syndrome coronavirus 2
[21] = test system: SARS-CoV-2; assay: Antiviral activity against SARS-CoV-2 infected in human HEK293 cells expressing TMPRSS2 as inhibition of viral entry; format: functional, organism-based; conditions: Severe acute respiratory syndrome coronavirus 2
[22] = molecular target: T3, Procathepsin L; assay: Inhibition of recombinant human Cathepsin L in African green monkey Vero E6 at 20 uM using Z-Phe-Arg-AMC as substrate for 30 mins by fluorometric assay; format: cell-based; method in brief: as §3
Target sequence in this assay (P07711 114-333 limits assumed): as above

[23] = test system: SARS-CoV-2; assay: Synergistic antiviral activity against SARS-CoV-2 infected in human HEK293 cells expressing TMPRSS2 as inhibition of viral entry in presence of Na-famostat mesylate; format: functional, organism-based; conditions: Severe acute respiratory syndrome coronavirus 2
[24] = molecular target: T1, Cathepsin B; assay: Inhibition of recombinant human Cathepsin B expressed in huamn A549 using Z-Phe-Arg-AMC as substrate incubated for 30 mins by fluorometric assay; method in brief: as §3
[25] = test system: SARS-CoV-2; assay: Anti viral activity against SARS-CoV-2 infected in African green monkey veroE6 assessed as reduction in viral load; format: functional, Severe acute respiratory syndrome coronavirus 2, Vero E6

| Structure (SMILES) | Ratio [1] | Ratio [2] | pEC50 [3] | Kinact [4] | pIC50 [5] | Kinact [6] | Activity [7] | pIC50 [8] | CC50 [9] | Ratio [10] | pIC50 [11] | pIC50 [12] | pKi [13] | Kinact [14] | pKi [15] | pKi [16] | also measured |
| --- | --- | --- | --- | --- | --- | --- | --- | --- | --- | --- | --- | --- | --- | --- | --- | --- | --- |
| COC1=CC(=O)N(C(=O)/C=C/[C@H](C)NC(=O)[C@H](CCc2ccccc2)NC(=O)[C@H](CC2CCCCC2)NC(=O)[C@H](C(C)C)N(C)C)[C@H]1Cc1c[nH]c2ccccc12 | 9.65 10^3/s/M | 1.36 10^5/s/M | 6.77 | 5.87 10^-3/s | 6.66 | 2.24 10^-3/s | Active | 6.73 | > 100000 nM | 1.89 10^5/s/M | 7.22 | 7.32 | 7.78 | 3.35 10^-3/s | 6.46 | – | – |
| COC1=CC(=O)N(C(=O)/C=C/[C@H](CCc2ccccc2)NC(=O)[C@H](CC(C)C)NC(=O)[C@H](CC(C)C)NC(=O)[C@H](C(C)C)N(C)C)[C@H]1Cc1c[nH]c2ccccc12 | 7.94 10^3/s/M | 2.31 10^6/s/M | 6.04 | 9.85 10^-3/s | 8.82 | 9.6 10^-3/s | – | 6.38 | > 100000 nM | 8.35 10^5/s/M | 9.65 | 9.83 | 8.38 | 1.89 10^-3/s | 6.62 | 7.93 | – |
| CC[C@H](C)[C@@H](C(=O)O[C@@H](CC(C)C)C(=O)N[C@@H](CC(C)C)C(=O)N[C@@H](C)/C=C/C(=O)N1C(=O)C=C(OC)[C@@H]1C)N(C)C [GALLINAMIDE A] | – | 1.07 10^6/s/M | 7.55 | 4.75 10^-3/s | 7.10 | 5.69 10^-3/s | Active | 6.16 | > 100000 nM | – | 9.44 | 8.13 | 8.28 | 6.27 10^-4/s | 6.93 | 8.10 | Activity [17]: Active; inhibition [18]: Active; Activity [19]: Active; Activity [20]: Active; Activity [21]: Active; inhibition [22]: Active; Activity [23]: Active; inhibition [24]: Active; IC90 [25]: 88 nM |
